Laboratory results taken from ChEMBL document CHEMBL1177657, “Design and synthesis of novel hydroxyalkylaminomethylchromones for their IL-5 inhibitory activity” (Bioorg Med Chem, 2010).
Values joined by “and” are separate entries in the source; they are usually repeats but may differ in a detail not shown here. Equal values may be shown once. One block for each compound: values may come before it.

What was measured:
Format in all cases: cell-based
[1] = target: T1, Interleukin-5 (Mus musculus, UniProt P04401); assay: Inhibition of interleukin-5 in mouse Y16 cells
T1 sequence (P04401 whole entry): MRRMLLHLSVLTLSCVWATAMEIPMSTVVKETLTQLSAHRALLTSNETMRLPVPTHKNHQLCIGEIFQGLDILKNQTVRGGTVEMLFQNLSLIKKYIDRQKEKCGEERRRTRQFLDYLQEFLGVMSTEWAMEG
Procedure, shortened: (§1)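 IL-5-dependent mouse pro-B Y16 cells were incubated with 3 units/mL mIL-5 for 48 h, with or without test sample. Cell metabolism was then read with the tetrazolium salt WST-1 as an index of proliferation.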

[2] = target: T2, Interleukin-5 (Mus musculus) (UniProt P04401); assay: Inhibition of interleukin-5 in mouse Y16 cells at 30 uM; procedure, shortened: as §1
T2 sequence (whole entry): T1 sequence (P04401 whole entry)

[3] = target: T2, Interleukin-5 (Mus musculus); assay: Inhibition of interleukin-5 in mouse Y16 cells at 50 uM; procedure, shortened: as §1

SMILES: O=c1c(CNCc2ccccc2)coc2cccc(OCC3CCCCC3)c12
IC50 [1]: > 50 µM
inhibition [2]: 32%

SMILES: COc1ccc(NCc2coc3cccc(OCC4CCCCC4)c3c2=O)cc1
IC50 [1]: > 50 µM
inhibition [2]: 31%

SMILES: O=c1c(CNCCCCCO)coc2cccc(OCC3CCCCC3)c12
IC50 [1]: > 50 µM
inhibition [2]: 20%

SMILES: O=c1c(CNc2ccccc2)coc2cccc(OCC3CCCCC3)c12
IC50 [1]: > 50 µM
inhibition [2]: 14%

SMILES: O=c1c(CNCCCO)coc2cccc(OCC3CCCCC3)c12
IC50 [1]: > 50 µM
inhibition [2]: 15%

SMILES: CCCC(CO)NCc1coc2cccc(OCC3CCCCC3)c2c1=O (centres undefined)
IC50 [1]: > 50 µM
inhibition [2]: 13%

SMILES: O=c1c(CNCCO)coc2cccc(OCC3CCCCC3)c12
IC50 [1]: > 50 µM
inhibition [2]: 13%

SMILES: O=c1c(-c2ccc(O[C@@H]3O[C@H](CO)[C@@H](O)[C@H](O)[C@H]3O)cc2)coc2cc(O)cc(O)c12 [SOPHORICOSIDE]
IC50 [1]: 1.4 µM and 10.6 µM
inhibition [3]: 79.1%

SMILES: O=c1c(CNC(CCO)c2ccccc2)coc2cccc(OCC3CCCCC3)c12 (centres undefined)
IC50 [1]: > 50 µM
inhibition [2]: 30%

Now from value to compound:

IC50 [1]: 25.7 µM
inhibition [2]: 72%
SMILES: O=c1c(CNC(CO)Cc2ccccc2)coc2cccc(OCC3CCCCC3)c12 (centres undefined)

IC50 [1]: 26.2 µM
inhibition [2]: 65%
SMILES: CC(C)(C)C(CO)NCc1coc2cccc(OCC3CCCCC3)c2c1=O (centres undefined)

IC50 [1]: 17.3 µM
inhibition [2]: 93%
SMILES: O=c1c(CNC(CO)CC2CCCCC2)coc2cccc(OCC3CCCCC3)c12 (centres undefined)

IC50 [1]: 18.5 µM
inhibition [2]: 88%
SMILES: O=c1c(CNC(CO)c2ccccc2)coc2cccc(OCC3CCCCC3)c12 (centres undefined)

IC50 [1]: 28.5 µM
inhibition [2]: 50%
SMILES: O=c1c(CNCc2ccc(O)cc2)coc2cccc(OCC3CCCCC3)c12

IC50 [1]: 26.4 µM
inhibition [2]: 63%
SMILES: CC(C)(CO)NCc1coc2cccc(OCC3CCCCC3)c2c1=O

IC50 [1]: 27.3 µM
inhibition [2]: 57%
SMILES: O=c1c(CNc2ccc(O)cc2)coc2cccc(OCC3CCCCC3)c12

IC50 [1]: > 30 µM
inhibition [2]: 43%
SMILES: COc1ccc(CNCc2coc3cccc(OCC4CCCCC4)c3c2=O)cc1
